Drawing on ChEMBL document CHEMBL4513216, “Probing the Open Global Health Chemical Diversity Library for Multistage-Active Starting Points for Next-Generation Antimalarials” (ACS Infect Dis, 2020), this text covers cytotoxicity for 98 molecules.

This data set is described as follows: Toxicity liver stage against HepG2, at 10uM. In kind it is cell-based. As to conditions: human, HepG2-A16-CD81EGFP cells; read-out: INHIBITION
On the set-up: test concentration 10 uM, cell line HepG2-A16-CD81EGFP. The method, boiled down:
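Uninfected HepG2-A16-CD81EGFP cells, 3 × 10^3 per well, 1536-well, plated on prespotted compound at 10 μM final, parasite-free screening media added to match infected plates; puromycin 10 μM positive, DMSO 0.5% negative; run in parallel with 48 h PbLuc assay at 37 °C, 5% CO2; viability by CellTiter-Glo luminescence, normalized to controls.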
For the molecule `O=C(NCCN1CCCCC1=O)C1CCC(=O)N(C2CCCC2)C1` (stereo not drawn), the cytotoxicity at 10 µM was -10.8%.
Regarding `CC(C)CCN1CCCC12Cc1ccccc1CNC2=O` (stereo not drawn), the cytotoxicity at 10 µM turned out to be 7.61%.
For the molecule `CCc1n[nH]c(C2CN(C(=O)Cc3cccs3)CCO2)n1` (stereo not drawn), the cytotoxicity at 10 µM came out at 2.83%.
As to `CC(O)CN1CCN(Cc2cccc(C(=O)N(C)C)c2)CC1` (stereo not drawn), the cytotoxicity at 10 µM is -3.93%.
For `Cc1nn(C)c(C)c1-c1ccnc(N(C)Cc2noc(C(C)C)n2)n1` the value was 26.4%; for `CNc1nc(C(=O)N2CCCC(COc3ccc(F)cc3)C2)cs1` (stereo not drawn), 8.35%.
Take `Cn1cc(CN2CCCC23CCN(c2nc4ccccc4s2)CC3)cn1`: the cytotoxicity at 10 µM came out at 4.86%.
With `CNc1cc(C2CCCN2Cc2ccc(OCC(=O)O)cc2)ccn1` (stereo not drawn), the cytotoxicity at 10 µM is -21.9%.
For `O=C(CCC(F)(F)F)N1CCCC(CO)(CC2CC2)C1` (stereo not drawn), the cytotoxicity at 10 µM was determined as 2.75%.
Turning to `Cn1cc(Br)cc(NC(=O)CC(C)(C)C)c1=O`, the cytotoxicity at 10 µM came out at 5.82%.
For `O[C@H]1CCN(CCCOc2ccccc2F)C[C@@]12CCCO2`, the cytotoxicity at 10 µM turned out to be 1.14%.
On to `N#Cc1ccccc1N1CCC(Nc2nccnc2C#N)CC1`, for which the cytotoxicity at 10 µM was 12.9%.
Take `O=C(c1cc(Br)c[nH]1)N1CCN(Cc2ccco2)CC1`: the cytotoxicity at 10 µM is -64.2%.
With `CC(CO)CN(Cc1ccccc1)Cc1cnc2ccccc2n1` (stereo not drawn), the cytotoxicity at 10 µM came out at 6.6%.
With `COc1c(Br)cccc1CCNC(=O)c1ncoc1C`, the cytotoxicity at 10 µM worked out at 3.39%.
As to `CC(C)N1CCCCC1CCn1cnc2cc(C(F)(F)F)ccc2c1=O` (stereo not drawn), the cytotoxicity at 10 µM is -5.98%.
For `Cc1ncnc2c1CCN(C(=O)N(C)C)CC2` the value was -79.1%; for `CCc1ccsc1C(=O)N1CCN(CC(O)CC)CC1` (stereo not drawn), -4.25%; for `CNCc1cc(F)ccc1Oc1ccc(Cl)cc1`, -8.74%.
Take `CCc1nnc(Nc2cccc(C3CCN(C(=O)CNC)CC3)n2)s1`: the cytotoxicity at 10 µM is -31.2%.
For `CCc1nc(NC(=O)NCCc2cscn2)nn1C`, the cytotoxicity at 10 µM was determined as 2.31%.
In the case of `CCc1nc(C)cn1C(=O)Nc1ccccc1`, the cytotoxicity at 10 µM stood at 2.52%.
Consider `CCN(C(=O)CN1CCC(c2ccccc2)C1)C1CC1` (stereo not drawn), for which the cytotoxicity at 10 µM amounted to 9.4%.
For the molecule `O=C(Nc1nc(-c2ccccc2)ns1)N1CCN(C(=O)C2CC2)CC1`, the cytotoxicity at 10 µM was -150%.
The figure for `CN(Cc1ccc2c(c1)OCO2)C(=O)Cn1cccnc1=O` is -3.96%.
Take `Cc1ncc(COc2ccc(N(C)S(C)(=O)=O)cc2)s1`: the cytotoxicity at 10 µM turned out to be 5.89%.
The figure for `Cc1nn(C)c(Cl)c1C1CCCN1CC(=O)N1CCOCC1` (stereo not drawn) is 3.41%; for `CC(O)c1cn(C2CCN(C(=O)C3(C)CCCCC3)CC2)nn1` (stereo not drawn) it is -7.11%.
For `COC(=O)Cn1nc(-c2ccccc2F)ccc1=O` the value was 8.01%; for `Cc1nsc(C(=O)NCCc2cccs2)n1`, -2.67%.
Turning to `FC(F)(F)c1ccnc(N2CCCC(N3CCOCC3)C2)c1` (stereo not drawn), the cytotoxicity at 10 µM was -24.7%.
As for `Cc1nc(-c2ccco2)ccc1C(=O)NCC(=O)N1CCCCC1`, the cytotoxicity at 10 µM was -7.76%.
With `CC(C)(C)CN1CC(O)CN(C(=O)c2cccc(C(F)(F)F)c2)CC1=O` (stereo not drawn), the cytotoxicity at 10 µM is 5.99%.
With `Cn1ccnc1-c1nccn1C[C@@H]1CCCN2CCCC[C@H]12`, the cytotoxicity at 10 µM was 2.68%.
For the molecule `CCOCc1ccccc1NC(=O)NCC(C)(O)c1ccsc1` (stereo not drawn), the cytotoxicity at 10 µM was -1.09%.
Take `CC(c1ccccc1)N(C)C(=O)CN1CCN(c2cnccn2)CC1` (stereo not drawn): the cytotoxicity at 10 µM is 3.96%.
For `CN(CC(=O)Nc1cccnc1)CC1CCCN1c1cccnn1` (stereo not drawn) the value was 2.66%; for `O=S(=O)(Cc1ccc(F)cc1)N1CCN(CC(O)C2CC2)CC1` (stereo not drawn), 4.77%.
For `O=C(NCC(O)c1ccc(Cl)s1)c1ccoc1` (stereo not drawn) the value was -3.36%; for `CC(Cn1cncn1)NC(=O)NCc1csc(N(C)C)n1` (stereo not drawn), 8.42%.
In the case of `CC(C)C(C)NC(=O)Nc1cccn(C)c1=O` (stereo not drawn), the cytotoxicity at 10 µM is -7.48%.
As to `CCc1nc(CNC(=O)Nc2ccc(C(=O)NC)cc2C)cs1`, the cytotoxicity at 10 µM was determined as 16.4%.
As to `CSCCC(O)C(=O)N1CCN(Cc2cccc(Cl)c2)CC1` (stereo not drawn), the cytotoxicity at 10 µM was 6.48%.
In the case of `O=C(NCc1ccncc1)N(Cc1ccc(F)cc1F)C1CC1`, the cytotoxicity at 10 µM came to 3.9%.
On to `O=C(CCn1cccn1)N1CCN(CC(F)F)CC1`, for which the cytotoxicity at 10 µM was -5.11%.
On to `CC(C(=O)NCC1CCN(c2ccncc2)CC1)S(C)(=O)=O` (stereo not drawn), for which the cytotoxicity at 10 µM was 17.4%.
Consider `CCC(C)N(Cc1cnc(OC)nc1)Cc1ccsc1` (stereo not drawn), for which the cytotoxicity at 10 µM was determined as 1.71%.
Turning to `c1csc(CN2CCCn3cnc(COCC4CC4)c3C2)c1`, the cytotoxicity at 10 µM was -74.6%.
In the case of `CC(=O)NCCc1ccc(S(=O)(=O)Nc2ccc(C)cc2F)s1`, the cytotoxicity at 10 µM was -5.48%.
Turning to `O=C(C1CCOC1)N1CCc2ncc(CNc3ccccn3)n2CC1` (stereo not drawn), the cytotoxicity at 10 µM is 0.0499%.
The figure for `O=C(Cc1ccsc1)N1CCC2(CCCN(CC3CCOCC3)C2)C1` (stereo not drawn) is -135%; for `COCC1CN(C(=O)c2cccn2C)Cc2c1cnn2CC1CC1` (stereo not drawn) it is 8.07%.
`COC(=O)Cn1c(=O)[nH]c2cn(-c3ccc(Cl)cc3)c(=O)n21`: the cytotoxicity at 10 µM came out at 23.7%.
Turning to `CS(=O)(=O)c1cnc(CC2CC2)nc1C1CCCNC1` (stereo not drawn), the cytotoxicity at 10 µM was -33.5%.
Take `c1cncc(COc2ccccc2CNC2CCc3ncnn3C2)c1` (stereo not drawn): the cytotoxicity at 10 µM was -3.69%.
With `NC(=O)C1CN(C(=O)Nc2ccccc2SC2CCCC2)CCO1` (stereo not drawn), the cytotoxicity at 10 µM was -5.15%.
`CN1C(=O)[C@@H]2CC[C@H]1CN(C(=O)Nc1cccc3ccccc13)C2`: the cytotoxicity at 10 µM is -2.69%.
Take `C[C@@H]1CN(Cc2nc(C(N)=O)no2)CC[C@@]1(O)C1CCOCC1`: the cytotoxicity at 10 µM is -38.5%.
In the case of `CCS(=O)(=O)N1CC[C@H]2O[C@H](c3nnc(C)o3)CC[C@H]21`, the cytotoxicity at 10 µM was -75.6%.
Take `CN(C)CCO[C@H]1CN(CC2CC2)[C@@H]2CCCO[C@H]12`: the cytotoxicity at 10 µM was -96.3%.
Consider `Cc1cc(C(=O)NC2CCN(c3ncccc3C#N)CC2)on1`, for which the cytotoxicity at 10 µM is 0.0456%.
In the case of `CC(NCC(N)=O)c1c(F)cccc1Cl` (stereo not drawn), the cytotoxicity at 10 µM was -0.725%.
In the case of `CC(C)N1CCC(Nc2ccn(C)n2)C1=O` (stereo not drawn), the cytotoxicity at 10 µM was -0.794%.
For `c1cnc(N2CCO[C@H]3CN(CC4CCCC4)C[C@H]32)cn1` the value was -101%; for `Cn1cc(CN2CCc3c(COCc4ccncc4)cncc3C2)cn1`, -2.37%.
The figure for `CN(Cc1ccncc1)C(=O)NCc1cn(-c2ccccc2)nn1` is -55.7%; for `Cc1nnc2n1CCN(C(=O)c1cc(C)n(-c3ccccc3)c1C)C2` it is -4.94%; for `CCCc1nc(CN(CC)C(=O)c2ccc(S(C)(=O)=O)cc2)no1` it is -5.03%.
The figure for `CCCc1n[nH]c(C2CN(C(=O)c3ccc4c(c3)COC4)CCO2)n1` (stereo not drawn) is -12.4%; for `Fc1ccc(C(NCc2nnc(-c3ccco3)o2)C2CCC2)cc1` (stereo not drawn) it is -36.3%; for `Cc1nc(C)c(S(=O)(=O)NC(=O)c2ccoc2)s1` it is -6.91%.
With `Cc1ccc(C(=O)N2Cc3c(CN4CCCCC4)nn(C)c3C2)cc1C`, the cytotoxicity at 10 µM was -2.81%.
Regarding `CCc1nc(CNC(C)c2cccc(N3CCCC3=O)c2)cs1` (stereo not drawn), the cytotoxicity at 10 µM was 7.28%.
Turning to `Cn1nc2c(cc1=O)CN(Cc1coc(-c3cccc(F)c3)n1)CC2`, the cytotoxicity at 10 µM is -12.6%.
For the molecule `CC(=O)N1C[C@H]2CCCN(c3ncc(C)cn3)[C@H]2C1`, the cytotoxicity at 10 µM is 9.52%.
For `Cc1nn(CCn2ccnc2-c2cc3n(n2)CCCNC3)c(C)c1Cl` the value was -8.52%; for `COc1ccc(CN(Cc2ccco2)Cc2[nH]cnc2C)c(OC)c1`, -1.57%.
Regarding `O=C(Cn1cccnc1=O)NC(Cc1cccs1)c1ccccn1` (stereo not drawn), the cytotoxicity at 10 µM was -2.03%.
On to `COc1ccccc1-c1ccccc1CC1(C(=O)O)CCNCC1`, for which the cytotoxicity at 10 µM was -0.782%.
Take `O=S(=O)(NCc1ccccc1Cn1cncn1)N1CCCCCC1`: the cytotoxicity at 10 µM was 0.512%.
Regarding `CCN1C(=O)CC(c2ccccc2)C12CCN(c1ncc(C)cn1)CC2` (stereo not drawn), the cytotoxicity at 10 µM is -2.6%.
As for `CCCOc1cc(C)ccc1NC(=O)N(C)Cc1cnn(C)c1`, the cytotoxicity at 10 µM is -11.1%.
As to `O=C(Cc1cccs1)NCC1(O)CCSCC1`, the cytotoxicity at 10 µM is -10.5%.
For the molecule `CC(C)NC(=O)C1(CC2CC(c3ccc(F)cc3)=NO2)CCNCC1` (stereo not drawn), the cytotoxicity at 10 µM is -8.54%.
As to `Cc1ccc(-c2noc(CNCC3CN(C)CCO3)n2)cc1F` (stereo not drawn), the cytotoxicity at 10 µM was -1.51%.
On to `O=C(c1cncc(NCC2COc3ccccc3C2)n1)N1CCCC1` (stereo not drawn), for which the cytotoxicity at 10 µM is -6.53%.
Take `Cc1nn(C)c(C)c1C1CCCN1C(=O)CCNS(C)(=O)=O` (stereo not drawn): the cytotoxicity at 10 µM was -26%.
`COc1cccc([C@@H]2CN(C(=O)c3ccc(C)cc3O)C[C@H]2C(=O)O)c1`: the cytotoxicity at 10 µM turned out to be 6.49%.
Turning to `CCn1ncc2c1C(COC)N(C(=O)c1ccsc1)CC2` (stereo not drawn), the cytotoxicity at 10 µM is -101%.
For `CCn1cc(CN2CCCN(C(=O)CCc3cccs3)CC2)cn1` the value was -6.99%.
Consider `CCS(=O)(=O)N1CCC2(CC1)CN(c1cccnc1)C(=O)CO2`, for which the cytotoxicity at 10 µM is -109%.
The figure for `c1coc(-c2nc(CN3CCn4c(nnc4C4CC4)C3)cs2)c1` is -4.64%; for `Cc1ccc(NC(=O)NC(C)C(=O)N2CCS(=O)(=O)CC2)cc1` (stereo not drawn) it is -5.1%; for `CCCn1ccnc1-c1nccn1CCC(N)=O` it is -10.3%.
In the case of `CN1CCC(NC(=O)[C@H]2CC[C@@H]3[C@@H](CCN3c3ncccn3)O2)CC1`, the cytotoxicity at 10 µM amounted to 7.43%.
For `CCN1C(=O)CCC12CCN(S(=O)(=O)c1ccccc1)CC2`, the cytotoxicity at 10 µM was -4.9%.
Regarding `O=C1NC2(CCN(C(=O)CN3CCOCC3)CC2)Nc2ccc(Cl)cc21`, the cytotoxicity at 10 µM is 0.961%.
For `Cc1ncsc1CN1CC[C@](C)(O)[C@@H](Oc2cccc(F)c2)C1` the value was -14.8%.
